Laboratory results as given in ChEMBL document CHEMBL1133679, “Synthesis and cytotoxicity of 4-amino-5-oxopyrido[2,3-d]pyrimidine nucleosides” (J Med Chem, 2000).

Columns and labels:
Assay type in all cases: functional, cell-based
[1] = Cytotoxicity that caused a 50% reduction in absorbance at 490 nm in human prostate cancer HTB-81 cells using MTS assay.
How it was run: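 DU-145 (HTB-81) prostate cancer cells were grown in MEM with 10% fetal bovine serum and 2 mM L-glutamine. They were plated at 4×10^3 per well and treated at 0.78–100 μM from 100 mM DMSO stocks diluted in medium, with a 1% DMSO control. MTS read at 490 nm after 72 h. EC50 is the 50% absorbance drop versus untreated cells.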

[2] = Cytotoxicity that caused a 50% reduction in absorbance at 490 nm in normal human fibroblast (NHF) cells using MTS assay.
How it was run: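 Normal human dermal fibroblasts were cultivated in FGM medium and seeded at 4×10^3 cells per well. Exposure was 0.78–100 μM, diluted in medium from 100 mM DMSO stocks, with a 1% DMSO control. Formazan absorbance at 490 nm was measured by MTS after 72 h. EC50 is the concentration halving absorbance relative to untreated cells.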

[3] = system: B16; test: Cytotoxicity that caused a 50% reduction in absorbance at 490 nm in B16 mouse melanoma cells using MTS assay.
How it was run: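 Compounds taken from 100 mM DMSO stocks and diluted in culture medium. Cells seeded at 4×10^3 per well and exposed to 0.78–100 μM. A 1% DMSO control was run in parallel. MTS reagent added after 72 h and formazan read at 490 nm. EC50 is the concentration giving 50% absorbance reduction versus untreated cells.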

Compound | EC50 ([1]; Homo sapiens, HTB-81) [µM] | EC50 ([2]; Homo sapiens) [µM] | EC50 ([3]; Mus musculus, B16) [µM] | EC50 ([1]; htb-81) [µM] | EC50 [2] [µM] | EC50 ([3]; b16) [µM]
N=c1ncn(C2O[C@H](CO)[C@@H](O)[C@H]2O)c2nccc(O)c12 (stereo partly specified) | 7.3 | 7.3 |  |  |  | 
COc1cccc2c1C(=O)c1c(O)c3c(c(O)c1C2=O)C[C@@](O)(C(C)=O)C[C@@H]3O[C@H]1C[C@H](N)[C@H](O)[C@H](C)O1 [DAUNORUBICIN] | 0.058 | 0.22 | 0.16 |  |  | 
C=C[C@]1(CO)OC(n2ccc(=O)c3c(N)ncnc32)[C@H](O)[C@@H]1O (stereo partly specified) | 34.2 | 76.8 | 99.7 |  |  | 
C#C[C@@H](O)[C@H]1O[C@@H](n2ccc(=O)c3c(N)ncnc32)[C@H](O)[C@@H]1O.C#C[C@H](O)[C@H]1O[C@@H](n2ccc(=O)c3c(N)ncnc32)[C@H](O)[C@@H]1O (mixture of isomers) | 6.1 | 15.3 | 17.2 |  |  | 
N#Cc1cn([C@@H]2O[C@H](CO)[C@@H](O)[C@H]2O)c2ncnc(N)c12 [TOYOCAMYCIN] | 0.012 | 0.004 | 0.005 |  |  | 
Nc1ncnc2c1c(=O)ccn2C1O[C@H](CO)[C@H](O)[C@H]1O (stereo partly specified) | 0.73 | 20.7 | 5.9 |  |  | 
Nc1ncnc2c1c(=O)ccn2[C@@H]1OC(CO)(CO)[C@@H](O)[C@H]1O | > 100 | > 100 | > 100 |  |  | 
C=C1[C@@H](O)[C@H](n2ccc(=O)c3c(N)ncnc32)O[C@@H]1CO | 31.1 | 41.1 | 60.5 |  |  | 
C=C1[C@H](n2ccc(=O)c3c(N)ncnc32)O[C@H](CO)[C@H]1O | > 100 | > 100 | > 100 |  |  | 
C[C@]1(CO)OC(n2ccc(=O)c3c(N)ncnc32)[C@H](O)[C@@H]1O (stereo partly specified) | 19.7 | 29.9 | 55.5 |  |  | 
Nc1ncnc2c1c(=O)ccn2C1CCC(CO)O1 (stereo unspecified) | 43.3 | 60.5 | 47.1 |  |  | 
Nc1ncnc2c1c(=O)ccn2C1O[C@H](CO)[C@@H](O)[C@@H]1O (stereo partly specified) | 21.9 | 23.2 | 33.2 |  |  | 
C#C[C@]1(O)[C@@H](CO)OC(n2ccc(=O)c3c(N)ncnc32)[C@@H]1O (stereo partly specified) | > 100 | > 100 | > 100 |  |  | 
N=c1ncn(C2OC(CO)[C@@H](O)[C@@H]2O)c2nccc(O)c12 (stereo partly specified) | > 100 | > 100 | > 100 |  |  | 
Nc1ncnc2c1c(=O)ccn2[C@@H]1O[C@H](CO)[C@@H](O)[C@H]1O (stereo in doubt; 1b) |  |  |  | 0.06 | 0.08 | 0.06
CC[C@@H](O)[C@H]1O[C@@H](n2ccc(=O)c3c(N)ncnc32)[C@H](O)[C@@H]1O.CC[C@H](O)[C@H]1O[C@@H](n2ccc(=O)c3c(N)ncnc32)[C@H](O)[C@@H]1O (mixture of isomers) | 17.3 | 18.9 | 16.3 |  |  | 
C=CC[C@@H](O)[C@H]1OC(n2ccc(=O)c3c(N)ncnc32)[C@H](O)[C@@H]1O (stereo partly specified) | 35.3 | 72 | 66.3 |  |  | 
Nc1ncnc2c1c(=O)ccn2[C@@H]1O[C@H](CO)C[C@H]1O | 2.6 | 9.5 | 19 |  |  | 
C[C@]1(O)C(n2ccc(=O)c3c(N)ncnc32)O[C@H](CO)[C@H]1O (stereo partly specified) | 46.7 | > 100 | 85.5 |  |  | 
Nc1ncnc2nccc(O)c12 | > 100 | > 100 | > 100 |  |  | 
Nc1ncnc2c1c(=O)ccn2[C@H]1C[C@@H](O)[C@@H](CO)O1 | 26.6 | 38.9 | 68.9 |  |  | 
C[C@@H](O)[C@H]1O[C@@H](n2ccc(=O)c3c(N)ncnc32)[C@H](O)[C@@H]1O.C[C@H](O)[C@H]1O[C@@H](n2ccc(=O)c3c(N)ncnc32)[C@H](O)[C@@H]1O | 10 | 16.5 | 18.3 |  |  | 
C#C[C@@]1(O)[C@@H](CO)OC(n2ccc(=O)c3c(N)ncnc32)[C@@H]1O (stereo partly specified) | 0.68 | 6.45 | 2.48 |  |  | 
C#C[C@]1(O)C(n2ccc(=O)c3c(N)ncnc32)O[C@H](CO)[C@H]1O (stereo partly specified) | 29.3 | 65.1 | 81 |  |  | 
C[C@@]1(O)[C@@H](CO)OC(n2ccc(=O)c3c(N)ncnc32)[C@@H]1O (stereo partly specified) | 4.44 | 10.4 | 31.6 |  |  | 
CC[C@]1(CO)OC(n2ccc(=O)c3c(N)ncnc32)[C@H](O)[C@@H]1O (stereo partly specified) | 36.7 | 65.1 | 96 |  |  | 
CCC[C@@H](O)[C@H]1OC(n2ccc(=O)c3c(N)ncnc32)[C@H](O)[C@@H]1O (stereo partly specified) | 20.4 | 41.1 | 51.6 |  |  | 
Nc1ncnc2c1c(=O)ccn2[C@@H]1O[C@H](CO)[C@@H](O)[C@H]1O (stereo in doubt; 1b-L) |  |  |  | > 100 | > 100 | > 100
Nc1ncnc2c1c(=O)ccn2[C@H]1C[C@H](O)[C@@H](CO)O1 | 3.9 | 5 | 11.3 |  |  | 
